Measured values: ChEMBL document CHEMBL3853270, “Influence of Birch Bark Triterpenes on Keratinocytes and Fibroblasts from Diabetic and Nondiabetic Donors” (2016)
The source made the active and inactive calls. The rule behind the calls is not given here.

Key:
Keratinocyte [1] = assay: Effect on cellular connection related gene expression in non-diabetic adult human primary keratinocytes assessed as GJB2 mRNA levels at 1.96 uM after 6 hrs by qPCR analysis; type: functional
Keratinocyte [2] = assay: Effect on pro-inflammatory related gene expression in non-diabetic adult human primary keratinocytes assessed as IL6 mRNA levels at 1.96 uM after 6 hrs by qPCR analysis; type: functional
Keratinocyte [3] = assay: Effect on AQP3 mRNA expression levels in non-diabetic adult human primary keratinocytes at 1.96 uM after 6 hrs by qPCR analysis; type: functional
In short: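 Primary keratinocytes from nondiabetic young and adult and diabetic adult donors; 400 000 cells per sample, 6 h exposure at 1.96 or 9.81 μM. RNA extracted and read on a high-throughput qPCR chip. Results are fold change versus 0.1% DMSO solvent control from 5−7 independent experiments over two donors per group, SD, one-way ANOVA with Bonferroni post-test.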

Keratinocyte [4] = assay: Effect on pro-inflammatory related gene expression in diabetic adult human primary keratinocytes assessed as TNF mRNA levels at 1.96 uM after 6 hrs by qPCR analysis; type: functional
Keratinocyte [5] = assay: Effect on growth factor related gene expression in diabetic adult human primary keratinocytes assessed as VEGFA mRNA levels at 1.96 uM after 6 hrs by qPCR analysis; type: functional
In short: (§1)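 Primary human keratinocytes (nondiabetic young or adult, diabetic adult donors) were exposed to compound for 6 h, with 0.1% DMSO as solvent control. Total RNA came from 400 000 cells per sample and was assayed on a Fluidigm Biomark high-throughput qPCR chip. Results are fold change vs solvent control, from 2−4 independent experiments on two donors per group, with SD. Groups were compared by one-way ANOVA with Bonferroni post-test.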

Keratinocyte [6] = assay: Effect on chemokines related gene expression in non-diabetic young human primary keratinocytes assessed as IL8 mRNA levels at 9.81 uM after 6 hrs by qPCR analysis; type: functional; in short: as §1
Keratinocyte [7] = assay: Effect on growth factor related gene expression in non-diabetic young human primary keratinocytes assessed as PDGFB mRNA levels at 9.81 uM after 6 hrs by qPCR analysis; type: functional; in short: as §1
Keratinocyte [8] = assay: Effect on transcription factor related gene expression in non-diabetic young human primary keratinocytes assessed as JUN mRNA levels at 9.81 uM after 6 hrs by qPCR analysis; type: functional
Keratinocyte [9] = assay: Effect on pro-inflammatory related gene expression in non-diabetic adult human primary keratinocytes assessed as PTGS2 mRNA levels at 9.81 uM after 6 hrs by qPCR analysis; type: functional
Keratinocyte [10] = assay: Effect on chemokines related gene expression in non-diabetic adult human primary keratinocytes assessed as CXCL10 mRNA levels at 9.81 uM after 6 hrs by qPCR analysis; type: functional
Keratinocyte [11] = assay: Effect on cellular connection related gene expression in diabetic adult human primary keratinocytes assessed as CLDN4 mRNA levels at 9.81 uM after 6 hrs by qPCR analysis; type: functional
Keratinocyte [12] = assay: Effect on chemokines related gene expression in diabetic adult human primary keratinocytes assessed as IL8 mRNA levels at 9.81 uM after 6 hrs by qPCR analysis; type: functional
Fibroblast [13] = assay: Effect on antiinflammatory related gene expression in non-diabetic young human primary fibroblasts assessed as SOCS3 mRNA levels at 1.96 uM after 6 hrs by qPCR analysis; type: functional
In short: (§2)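 Primary dermal fibroblasts from one nondiabetic young, one nondiabetic adult and one diabetic adult donor; 320 000 cells per sample, 6 h at 1.96 or 9.81 μM. RNA measured on a high-throughput qPCR chip. Fold change versus 0.1% DMSO control, four independent experiments, SD, one-way ANOVA with Bonferroni post-test.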

Fibroblast [14] = assay: Effect on antiinflammatory related gene expression in non-diabetic adult human primary fibroblasts assessed as SOCS3 mRNA levels at 1.96 uM after 6 hrs by qPCR analysis; type: functional; in short: as §2
Fibroblast [15] = assay: Effect on antioxidant related gene expression in diabetic adult human primary fibroblasts assessed as SOD2 mRNA levels at 1.96 uM after 6 hrs by qPCR analysis; type: functional
Fibroblast [16] = assay: Effect on chemokines related gene expression in non-diabetic young human primary fibroblasts assessed as IL8 mRNA levels at 9.81 uM after 6 hrs by qPCR analysis; type: functional
In short: (§3)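 Primary human dermal fibroblasts (young or adult nondiabetic, adult diabetic donor) were treated for 6 h against a 0.1% DMSO solvent control. RNA from 320 000 cells per sample was measured by Fluidigm Biomark high-throughput qPCR. Values are fold change relative to solvent control, from four independent experiments, with SD. One-way ANOVA with Bonferroni post-test was applied.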

Fibroblast [17] = assay: Effect on chemokines related gene expression in diabetic adult human primary fibroblasts assessed as CCL2 mRNA levels at 9.81 uM after 6 hrs by qPCR analysis; type: functional
Fibroblast [18] = assay: Effect on growth factor related gene expression in non-diabetic adult human primary fibroblasts assessed as GDF15 mRNA levels at 9.81 uM after 6 hrs by qPCR analysis; type: functional; in short: as §3
Fibroblast [19] = assay: Effect on chemokines related gene expression in non-diabetic adult human primary fibroblasts assessed as CCL2 mRNA levels at 1.96 uM after 6 hrs by qPCR analysis; type: functional
Fibroblast [20] = assay: Effect on growth factor related gene expression in diabetic adult human primary fibroblasts assessed as GDF15 mRNA levels at 9.81 uM after 6 hrs by qPCR analysis; type: functional; in short: as §3
Fibroblast [21] = assay: Effect on growth factor related gene expression in diabetic adult human primary fibroblasts assessed as VEGFA mRNA levels at 9.81 uM after 6 hrs by qPCR analysis; type: functional; in short: as §3
Fibroblast [22] = assay: Effect on antioxidant related gene expression in non-diabetic young human primary fibroblasts assessed as NFE2L2 mRNA levels at 1.96 uM after 6 hrs by qPCR analysis; type: functional
Fibroblast [23] = assay: Effect on growth factors related gene expression in non-diabetic young human primary fibroblasts assessed as FGF2 mRNA levels at 9.81 uM after 6 hrs by qPCR analysis; type: functional; in short: as §3
Fibroblast [24] = assay: Effect on growth factors related gene expression in non-diabetic adult human primary fibroblasts assessed as FGF2 mRNA levels at 9.81 uM after 6 hrs by qPCR analysis; type: functional; in short: as §3
[25] = Effect on wound healing activity in non-diabetic adult human primary keratinocytes assessed as upregulation of soluble E-selectin protein levels at 1.96 uM after 24 hrs by bead-based suspension array analysis; type: functional; settings: Keratinocyte
[26] = Effect on wound healing activity in non-diabetic adult human primary keratinocytes assessed as upregulation of IL1RA protein levels at 1.96 uM after 24 hrs by bead-based suspension array analysis; type: functional; settings: Keratinocyte
Keratinocyte [27] = assay: Effect on wound healing activity in non-diabetic adult human primary keratinocytes assessed as increase in soluble gp130 part of IL6 receptor protein levels at 1.96 uM after 24 hrs by bead-based suspension array analysis; type: functional
[28] = biological target: Cell division control protein 42 homolog (Homo sapiens) (UniProt P60953); assay: Activation of Cdc42 in human diabetic primary keratinocytes at 10 nM after 20 mins by immunoblot method
In short: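 Keratinocytes from a diabetic adult donor; incubation 3 h for RhoA, 20 min for Cdc42 and Rac1. Lysates made in glycerol/Tris pH 7.4/NaCl/NP-40/MgCl2/PMSF buffer, spun at 4 °C. Active GTP-bound form pulled down on glutathione-sepharose with GST-Rhotekin (RhoA) or GST-PAK (Cdc42, Rac1) for 1 h at 4 °C. Total and pulled-down protein read by immunoblot with ECL; n = 3.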

Cell division control protein 42 homolog (Homo sapiens), sequence (P60953 whole entry, looked up): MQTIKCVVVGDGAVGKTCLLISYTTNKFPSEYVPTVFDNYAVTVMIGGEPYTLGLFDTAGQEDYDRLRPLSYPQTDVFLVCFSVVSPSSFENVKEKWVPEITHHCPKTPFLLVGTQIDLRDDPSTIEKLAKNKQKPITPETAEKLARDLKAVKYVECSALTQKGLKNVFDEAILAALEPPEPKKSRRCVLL

C=C(C)[C@@H]1CC[C@]2(CO)CC[C@]3(C)[C@H](CC[C@@H]4[C@@]5(C)CC[C@H](O)C(C)(C)[C@@H]5CC[C@]43C)[C@@H]12 [BETULIN]
fold change (FC) (Keratinocyte [1]): 0.7 | fold change (FC) (Keratinocyte [2]): 16.2 | fold change (FC) (Keratinocyte [3]): 0.8 | fold change (FC) (Keratinocyte [4]): 5.3 | fold change (FC) (Keratinocyte [5]): 1.6 | fold change (FC) (Keratinocyte [6]): 21.8 | fold change (FC) (Keratinocyte [7]): 1.1 | fold change (FC) (Keratinocyte [8]): 1.8 | fold change (FC) (Keratinocyte [9]): 1.3 | fold change (FC) (Keratinocyte [10]): 4.3 | fold change (FC) (Keratinocyte [11]): 2.1 | fold change (FC) (Keratinocyte [12]): 56 | fold change (FC) (Fibroblast [13]): 3 | fold change (FC) (Fibroblast [14]): 24.4 | fold change (FC) (Fibroblast [15]): 2.2 | fold change (FC) (Fibroblast [16]): 32 | fold change (FC) (Fibroblast [17]): 1.7 | fold change (FC) (Fibroblast [18]): 3.2 | fold change (FC) (Fibroblast [19]): 171 | fold change (FC) (Fibroblast [20]): 1.8 | fold change (FC) (Fibroblast [21]): 2 | fold change (FC) (Fibroblast [22]): 1.2 | fold change (FC) (Fibroblast [23]): 1.8 | fold change (FC) (Fibroblast [24]): 3.4 | Activity [25]: Active | Activity [26]: Active | Activity (Keratinocyte [27]): Active | Activity [28]: Active
